Data taken from ChEMBL document CHEMBL4513216, “Probing the Open Global Health Chemical Diversity Library for Multistage-Active Starting Points for Next-Generation Antimalarials” (ACS Infect Dis, 2020).

assay: Toxicity liver stage against HepG2, at 10uM; format: cell-based; set-up: test concentration 10 uM, cell line HepG2-A16-CD81EGFP; conditions: human, HepG2-A16-CD81EGFP cells; read-out: INHIBITION
Outline: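 Uninfected HepG2-A16-CD81EGFP cells, 3 × 10^3 per well, 1536-well, plated on prespotted compound at 10 μM final, parasite-free screening media added to match infected plates; puromycin 10 μM positive, DMSO 0.5% negative; run in parallel with 48 h PbLuc assay at 37 °C, 5% CO2; viability by CellTiter-Glo luminescence, normalized to controls.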

In order of falling cytotoxicity at 10 µM:
1. COCCNC(=O)c1sc(Nc2ccc(Cl)cn2)nc1C  32.4%
2. Cn1nc(Br)c2c(NCCS(N)(=O)=O)ncnc21  15.8%
3. Cc1c(C(=O)NCCCC(N)=O)sc2ccc(F)cc12  14.6%
4. CC(C)[C@@H]1CN(C(=O)NCc2ccco2)C[C@H]1N(C)C  12.7%
5. COC(=O)C(O)C1CCN(CCc2ccncc2)CC1 (configuration not stated)  11.8%
6. Cc1nccc(N[C@H]2CN(C(=O)C3(C#N)CCOCC3)C[C@@H]2C(C)C)n1  9.81%
7. CCC[C@H]1CN(S(=O)(=O)c2ccc(-c3c(C)noc3C)s2)C[C@@H]1N  8.4%
8. NC(=O)c1cncc(N2CCN(Cc3cccc4nsnc34)CC2)n1  8.15%
9. CCN(C(=O)Cc1ccc(NC(=O)NC2CC2)cc1)c1ccccc1  7.84%
10. N#CC1COCCN1C(=O)c1ccc2cc[nH]c2c1 (configuration not stated)  7.75%
11. Cc1cc2ccncc2n1CC1(O)CCN(C(=O)c2ccncc2)CC1  7.53%
12. CC(C)c1nccc(CN2CCC(c3nc4ccccc4n3C)CC2)n1  7.23%
13. CC(C)C1CN(S(=O)(=O)C2CC2)CCCN1Cc1ccc(F)cc1 (configuration not stated)  7.01%
14. CN1CCCN(c2cnn(Cc3ccncc3)c(=O)c2)CC1  6.75%
15. COC(=O)C(CNC(=O)Nc1nncs1)Cc1cccc(C)c1 (configuration not stated)  6.53%
16. COCCNc1nnc(-c2ccccn2)s1  6.1%
17. COc1cccc(-c2nc(C)c(C(=O)N[C@H](CO)CC(C)C)s2)c1  5.08%
18. Cc1[nH]c(=O)[nH]c(=O)c1CC(=O)N1CCC(Oc2ccc(F)cc2)CC1  4.42%
19. CCN1CCC2(CN(C(=O)N(C)C)CC23CCNCC3)C1=O (configuration not stated)  4.29%
20. Cn1cnnc1C1CCN(C(=O)c2cc(-c3ccccc3)on2)CC1  3.77%
21. COc1cccc(OC2CN(C(=O)CCn3cnc4ccccc43)C2)c1  3.67%
22. CC(C)(C)n1ncc2c1CCCC2NCc1cccc2c1OCO2 (configuration not stated)  3.37%
23. COCCc1noc(-c2cn(Cc3ccccc3C)nn2)n1  3.15%
24. NCCC(=O)N1CCC2(CC1)CN(C(=O)c1ccc(Cl)cc1)CCO2  3.1%
25. O=C(NCc1ccc2c(c1)OCO2)N1CCCC2(C1)OCCO2  3.07%
26. Cn1ncc2c(NCCCOc3cccnc3)nc(C3CCCC3)nc21  2.94%
27. CCS(=O)(=O)Cc1nnnn1-c1ccccc1  2.7%
28. Cc1cc2n(n1)CC(CNC1CCN(CCc3ccccc3)CC1)CN2 (configuration not stated)  2.7%
29. COc1cccc([C@H]2CN(C(=O)c3noc4c3CCCC4)C[C@@H]2N)c1  2.57%
30. CC(C)(C)c1n[nH]cc1CNCC1CCN(C2CC2)C1 (configuration not stated)  2.16%
31. Cc1nn(C)c2nc(-c3ccccn3)nc(NCCC3CCCN3C)c12 (configuration not stated)  1.91%
32. COCCn1c2c(ccc1=O)CCN(C(=O)NC1CC1)CC2  1.77%
33. Cc1ccc(N2CCCC(NCCCS(C)(=O)=O)C2)nn1 (configuration not stated)  0.833%
34. CCn1c(C)nnc1CN(C)C1CCN(Cc2ccon2)C1 (configuration not stated)  0.793%
35. O=C(CN1CCOC(Cn2cccn2)C1)Nc1ccncc1 (configuration not stated)  0.748%
36. COc1ccc(CN2CCN(C(=O)c3ccc(C)n3C)CC2)cc1  -0.0113%
37. Cc1cc(C)nc(NCCCC(=O)NCCn2ccc3ccccc32)n1  -0.1%
38. Cc1cnn(CCNCCCOc2ccc(C#N)cc2)c1  -0.222%
39. CN(Cc1cccc(-n2cccn2)c1)C(=O)c1ccnc(N)c1  -0.491%
40. Cc1cc(CCCC(=O)NC2CCN(C)C2=O)c(C)s1 (configuration not stated)  -0.67%
41. Cc1cc(C)n(-c2ccc(NCCNS(=O)(=O)c3ccccc3)nn2)n1  -0.771%
42. COc1ccc([C@@H]2CN(C(=O)Cc3cccs3)C[C@H]2NC(C)=O)cc1  -1.16%
43. c1cc(CN2CC[C@@H]3[C@@H](CO[C@H]3CN3CCOCC3)C2)cs1  -1.19%
44. Cn1ncc2c1C(COCC1CC1)CN(Cc1ccoc1)C2 (configuration not stated)  -1.21%
45. CC1CCCN(S(=O)(=O)N2CCOC3(CCCC3)C2)C1 (configuration not stated)  -1.57%
46. CC(C)Oc1ccc(CSc2nnc(CN3CCCC3=O)o2)cc1  -1.71%
47. CC(c1cccnc1)N1CCN(C(=O)NCc2cnn(C)c2)CC1 (configuration not stated)  -2.38%
48. Cc1ccc(CN2CCN(Cc3ccc(N(C)C)nc3)CC2=O)cc1C  -2.43%
49. CCOCC1CN(Cc2ccoc2)Cc2nn(C)cc21 (configuration not stated)  -2.8%
50. CN(C)C(=O)[C@H]1C[C@@H]2CCN(C3CCOCC3)C[C@@H]2O1  -3.01%
51. CN1CCc2nc(C3CCN(C(=O)CCC4CCCC4)CC3)ncc2C1  -3.06%
52. COc1ccc2c(c1)CCCN2Cc1nc2c(cnn2C)c(=O)[nH]1  -3.3%
53. CN(CCn1cccn1)c1cc(C(F)(F)F)nc(-c2cccnc2)n1  -3.63%
54. CCCNC(=O)CCC(=O)N1CCC(c2n[nH]c(C3CC3)n2)CC1  -3.82%
55. COCCN1CC(=O)c2sc(NC(C)C)nc2C1  -4.91%
56. COC(=O)c1cccc2nc([C@H]3CCN(Cc4ccccc4F)C3)oc12  -5.46%
57. CC(C)C(Sc1nnc(NC2CC2)s1)C(=O)NCc1cccnc1 (configuration not stated)  -5.49%
58. CC(CCNC(=O)N1CCC1)N(C)C(=O)OC(C)(C)C (configuration not stated)  -5.61%
59. OCCCNC1CCc2cc3c(cc21)OCCO3 (configuration not stated)  -5.93%
60. CCOCC(=O)N1CCc2c(ncnc2N2CCOCC2)C1  -6.63%
61. Cc1cccnc1NC(=O)NC(C)Cn1cccn1 (configuration not stated)  -6.8%
62. CC(C)c1ccc(CCC(=O)N(C)C2CCN(C)C2=O)cc1 (configuration not stated)  -7.79%
63. COCC1CC2(CCN(Cc3cnn(C)c3)CC2)CN1c1ncccn1 (configuration not stated)  -8.19%
64. CC(=O)c1ccc(Nc2nc(N)nc3c2nc(C)n3C)cc1  -8.23%
65. COC(=O)NCC(=O)N1CCC(c2cc3ccccc3[nH]2)CC1  -8.55%
66. CCN1Cc2cc(OC)ccc2N(CC(C)(C)O)CCC1=O  -12.2%
67. Cc1noc(C)c1C(=O)NCCN1CCN(S(C)(=O)=O)CC1  -12.4%
68. CC(C)c1nn(C)c(N(C)C)c1CNC1CCCOc2ccccc21 (configuration not stated)  -13.1%
69. Cc1nn(C)c(N(C)C)c1CNC(C)COc1ccccc1F (configuration not stated)  -14.1%
70. O=C(Cc1n[nH]c2ccccc12)N1CCCCC1Cn1cccn1 (configuration not stated)  -14.8%
71. O=C(c1ccccn1)N1CCCC(c2nccn2CC2CCC2)C1 (configuration not stated)  -22.4%
72. Cn1nccc1CCC(=O)N1CCCC(c2cnccn2)C1 (configuration not stated)  -22.7%
73. Cc1sc2c(C3CCCN(S(C)(=O)=O)C3)nc(C)n2c1C (configuration not stated)  -33%
74. CN(Cc1cc(C2CC2)on1)C(=O)C(c1cccnc1)N1CCCC1 (configuration not stated)  -41.6%
75. COCCCC1CCCCN1C(=O)c1ccc(SCCO)cc1 (configuration not stated)  -50%
76. Cc1noc([C@@H]2C[C@H]3CN(C(=O)C4CCN(C)CC4)C[C@H]3O2)n1  -71.2%
77. Cn1cc(CN2CC[C@H](O)[C@@H]2Cc2ccccc2)cn1  -73%
78. COc1ccc(CN2CCC3(CC2)CCN(c2cnn(C)c2)C3=O)cc1  -85.6%
79. Cc1ncsc1CN1C[C@@H]2COC[C@]2(C(=O)NC2CC(F)(F)C2)C1  -103%
80. Cn1nc(C#N)c2c1CN(C(=O)c1c[nH]cn1)CCC2  -122%
81. COC(=O)C(C)(C)NC(=O)C1CC(=O)N(CC(F)(F)F)C1 (configuration not stated)  -141%
82. COCCN(CCOC)C(=O)c1cnn(C)c1C  -149%
